Assay results from ChEMBL document CHEMBL1828552, “Synthesis and studies of novel 2-(4-cyano-3-trifluoromethylphenyl amino)-4-(quinoline-4-yloxy)-6-(piperazinyl/piperidinyl)-s-triazines as potential antimicrobial, antimycobacterial and anticancer agents” (2011).
Converted amounts (≈) assume the structure as drawn.

Key:
Klebsiella pneumoniae [1] = experiment: Antibacterial activity against 10^5 CFU/mL Klebsiella pneumoniae MTCC 109 after 24 hrs by disc diffusion technique; assay type: functional
Summary of the method: (§1)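 Disc diffusion on Mueller–Hinton agar poured 5 mm deep. The surface was swabbed with a 10⁵ CFU/mL […] suspension. Filter-paper discs 6.25 mm in diameter were soaked in compound in DMSO and placed on the agar. Plates were incubated 24 h at 37 ± 1 °C, and the inhibition zone was measured in mm. A DMSO disc served as blank.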

Pseudomonas aeruginosa [2] = experiment: Antibacterial activity against 10^5 CFU/mL Pseudomonas aeruginosa MTCC 741 after 24 hrs by disc diffusion technique; assay type: functional; summary of the method: as §1
Staphylococcus aureus [3] = experiment: Antibacterial activity against 10^5 CFU/mL Staphylococcus aureus MTCC 96 after 24 hrs by agar streak dilution method; assay type: functional; settings: MTCC 96, 24 h
Summary of the method: (§2)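 Agar streak dilution. Stock 100 µg/mL in DMSO; graded amounts were mixed into molten nutrient agar and poured at 4–5 mm depth. Plates carried serial dilutions over […]. About 10⁵ CFU/mL of each bacterium was applied, and plates were incubated at 37 ± 1 °C for 24 h. MIC was read from the dilution series.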

Aspergillus clavatus [4] = experiment: Antifungal activity against 10^5 CFU/mL Aspergillus clavatus MTCC 1323 after 48 hrs by agar streak dilution method; assay type: functional; settings: MTCC 1323, 48 h
Summary of the method: (§3)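 Agar streak dilution for fungi. Stock 100 µg/mL in DMSO; graded amounts were mixed into molten Sabouraud dextrose agar and poured at 4–5 mm depth. Serial dilutions ran over […]. About 10⁵ CFU/mL inoculum was applied, with incubation at 37 ± 1 °C for 48 h. MIC was read from the dilution series.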

DU-145 = experiment: Cytotoxicity against […] human DU145 cells after 48 hrs by SRB assay; assay type: functional; settings: DU-145, 48 h
Summary of the method: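 SRB assay in DU-145 cells grown in RPMI 1640 with 10% FBS and 2 mM L-glutamine. Cells were plated and held 24 h before addition of four 10-fold concentrations. After 48 h, cells were TCA-fixed, stained with 0.4% SRB and read at 540 nm. GI50, TGI and LC50 were derived against time-zero and control wells; each value is the mean of three experiments.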

Escherichia coli [5] = experiment: Antibacterial activity against 10^5 CFU/mL Escherichia coli MTCC 739 after 24 hrs by disc diffusion technique; assay type: functional; summary of the method: as §1
Pseudomonas aeruginosa [6] = experiment: Antibacterial activity against 10^5 CFU/mL Pseudomonas aeruginosa MTCC 741 after 24 hrs by agar streak dilution method; assay type: functional; settings: MTCC 741, 24 h; summary of the method: as §2
Bacillus cereus [7] = experiment: Antibacterial activity against 10^5 CFU/mL Bacillus cereus MTCC 619 after 24 hrs by disc diffusion technique; assay type: functional; summary of the method: as §1
[8] = system: Mycobacterium tuberculosis; experiment: Antimycobacterial activity against 10^4 to 10^7 CFU/mL Mycobacterium tuberculosis H37Rv after 24 hrs measured after 28 days post-inoculation; assay type: functional
Summary of the method: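 Secondary MIC on Lowenstein-Jensen medium. DMSO dilutions (50, 25, 12.5, 6.25, […]) added to L.J. medium, then inspissated. Tubes incubated at 37 ± 1 °C for 24 h, then streaked with 5×10⁴ H37Rv bacilli per tube. Growth read at 12, 22 and 28 days against drug-free controls. MIC = no colonies or fewer than 20 colonies.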

Proteus vulgaris [9] = experiment: Antibacterial activity against 10^5 CFU/mL Proteus vulgaris MTCC 1771 after 24 hrs by disc diffusion technique; assay type: functional; summary of the method: as §1
Escherichia coli [10] = experiment: Antibacterial activity against 10^5 CFU/mL Escherichia coli MTCC 739 after 24 hrs by agar streak dilution method; assay type: functional; settings: MTCC 739, 24 h; summary of the method: as §2
Salmonella typhi [11] = experiment: Antibacterial activity against 10^5 CFU/mL Salmonella typhi MTCC 733 after 24 hrs by agar streak dilution method; assay type: functional, Salmonella enterica subsp. enterica serovar Typhi; settings: Salmonella enterica, MTCC 733, 24 h
Salmonella typhi [12] = experiment: Antibacterial activity against 10^5 CFU/mL Salmonella typhi MTCC 733 after 24 hrs by disc diffusion technique; assay type: functional, Salmonella enterica subsp. enterica serovar Typhi
Summary of the method: (§4)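 Disc diffusion. Mueller-Hinton agar autoclaved 120 °C 30 min, poured 5 mm deep. Surface swabbed with 10⁵ CFU/mL suspension […]. 6.25 mm filter-paper discs soaked in compound in DMSO; DMSO-only disc as blank. Incubated 37 ± 1 °C, 24 h for bacteria or 48 h for fungi. Ciprofloxacin and ketoconazole discs as reference drugs. Inhibition zone measured in mm.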

Candida albicans [13] = experiment: Antifungal activity against 10^5 CFU/mL Candida albicans MTCC 183 after 48 hrs by disc diffusion technique; assay type: functional
Aspergillus niger [14] = experiment: Antifungal activity against 10^5 CFU/mL Aspergillus niger MTCC 282 after 48 hrs by disc diffusion technique; assay type: functional
Aspergillus fumigatus [15] = experiment: Antifungal activity against 10^5 CFU/mL Aspergillus fumigatus MTCC 343 after 48 hrs by disc diffusion technique; assay type: functional
Candida albicans [16] = experiment: Antifungal activity against 10^5 CFU/mL Candida albicans MTCC 183 after 48 hrs by agar streak dilution method; assay type: functional; settings: MTCC 183, 48 h; summary of the method: as §3
Staphylococcus aureus [17] = experiment: Antibacterial activity against 10^5 CFU/mL Staphylococcus aureus MTCC 96 after 24 hrs by disc diffusion technique; assay type: functional; summary of the method: as §1
Proteus vulgaris [18] = experiment: Antibacterial activity against 10^5 CFU/mL Proteus vulgaris MTCC 1771 after 24 hrs by agar streak dilution method; assay type: functional; settings: MTCC 1771, 24 h; summary of the method: as §2
Klebsiella pneumoniae [19] = experiment: Antibacterial activity against 10^5 CFU/mL Klebsiella pneumoniae MTCC 109 after 24 hrs by agar streak dilution method; assay type: functional; settings: MTCC 109, 24 h; summary of the method: as §2
Shigella flexneri [20] = experiment: Antibacterial activity against 10^5 CFU/mL Shigella flexneri MTCC 1457 after 24 hrs by disc diffusion technique; assay type: functional; summary of the method: as §1
Aspergillus fumigatus [21] = experiment: Antifungal activity against 10^5 CFU/mL Aspergillus fumigatus MTCC 343 after 48 hrs by agar streak dilution method; assay type: functional; settings: MTCC 343, 48 h; summary of the method: as §3
Aspergillus niger [22] = experiment: Antifungal activity against 10^5 CFU/mL Aspergillus niger MTCC 282 after 48 hrs by agar streak dilution method; assay type: functional; settings: MTCC 282, 48 h; summary of the method: as §3
Shigella flexneri [23] = experiment: Antibacterial activity against 10^5 CFU/mL Shigella flexneri MTCC 1457 after 24 hrs by agar streak dilution method; assay type: functional; settings: MTCC 1457, 24 h; summary of the method: as §2
Bacillus cereus [24] = experiment: Antibacterial activity against 10^5 CFU/mL Bacillus cereus MTCC 619 after 24 hrs by agar streak dilution method; assay type: functional; settings: MTCC 619, 24 h; summary of the method: as §2
Aspergillus clavatus [25] = experiment: Antifungal activity against 10^5 CFU/mL Aspergillus clavatus MTCC 1323 after 48 hrs by disc diffusion technique; assay type: functional
Salmonella typhi [26] = experiment: Antibacterial activity against 10^5 CFU/mL Salmonella typhi MTCC 733 at 100 ug/ml after 24 hrs by disc diffusion technique; assay type: functional, Salmonella enterica subsp. enterica serovar Typhi; settings: Salmonella enterica, MTCC 733, 24 h; read-out: IZ; summary of the method: as §4
Klebsiella pneumoniae [27] = experiment: microbe, parasite or virus in culture; settings: MTCC 109, 24 h, read-out: IZ
Bacillus cereus [28] = experiment: Antibacterial activity against 10^5 CFU/mL Bacillus cereus MTCC 619 at 100 ug/ml after 24 hrs by disc diffusion technique; assay type: functional; settings: MTCC 619, 24 h, read-out: IZ; summary of the method: as §1
Staphylococcus aureus [29] = experiment: Antibacterial activity against 10^5 CFU/mL Staphylococcus aureus MTCC 96 at 100 ug/ml after 24 hrs by disc diffusion technique; settings: MTCC 96, 24 h, read-out: IZ
Escherichia coli [30] = experiment: microbe, parasite or virus in culture; settings: MTCC 739, 24 h, read-out: IZ
Proteus vulgaris [31] = experiment: Antibacterial activity against 10^5 CFU/mL Proteus vulgaris MTCC 1771 at 100 ug/ml after 24 hrs by disc diffusion technique; assay type: functional; settings: MTCC 1771, 24 h, read-out: IZ; summary of the method: as §1
Shigella flexneri [32] = experiment: Antibacterial activity against 10^5 CFU/mL Shigella flexneri MTCC 1457 at 100 ug/ml after 24 hrs by disc diffusion technique; assay type: functional; settings: MTCC 1457, 24 h, read-out: IZ; summary of the method: as §1
Pseudomonas aeruginosa [33] = experiment: microbe, parasite or virus in culture; settings: MTCC 741, 24 h, read-out: IZ
Aspergillus clavatus [34] = experiment: Antifungal activity against 10^5 CFU/mL Aspergillus clavatus MTCC 1323 at 100 ug/ml after 48 hrs by disc diffusion technique; assay type: functional; settings: MTCC 1323, 48 h, read-out: IZ; summary of the method: as §4
Candida albicans [35] = experiment: Antifungal activity against 10^5 CFU/mL Candida albicans MTCC 183 at 100 ug/ml after 48 hrs by disc diffusion technique; assay type: functional; settings: MTCC 183, 48 h, read-out: IZ; summary of the method: as §4
Aspergillus niger [36] = experiment: Antifungal activity against 10^5 CFU/mL Aspergillus niger MTCC 282 at 100 ug/ml after 48 hrs by disc diffusion technique; assay type: functional; settings: MTCC 282, 48 h, read-out: IZ; summary of the method: as §4
Aspergillus fumigatus [37] = experiment: Antifungal activity against 10^5 CFU/mL Aspergillus fumigatus MTCC 343 at 100 ug/ml after 48 hrs by disc diffusion technique; assay type: functional; settings: MTCC 343, 48 h, read-out: IZ; summary of the method: as §4

CC1CC(C)CN(c2nc(Nc3ccc(C#N)c(C(F)(F)F)c3)nc(Oc3ccnc4ccccc34)n2)C1 (configuration not stated)
inhibition zone (IZ) (Klebsiella pneumoniae [1]): 23 mm | inhibition zone (IZ) (Pseudomonas aeruginosa [2]): 24 mm | MIC (Staphylococcus aureus [3]): 6.25 µg/mL (≈ 12 µM) | MIC (Aspergillus clavatus [4]): 25 µg/mL (≈ 48.1 µM) | GI50 (DU-145): 27.2 µM | LC50 (concentration giving 50% net cell kill relative to time zero) (DU-145): > 100 µM | TGI (DU-145): 68 µM | inhibition zone (IZ) (Escherichia coli [5]): 25 mm | MIC (Pseudomonas aeruginosa [6]): 12.5 µg/mL (≈ 24.1 µM) | inhibition zone (IZ) (Bacillus cereus [7]): 25 mm | MIC99 [8]: 3.12 µg/mL (≈ 6.01 µM) | inhibition zone (IZ) (Proteus vulgaris [9]): 27 mm | MIC (Escherichia coli [10]): 12.5 µg/mL (≈ 24.1 µM) | MIC (Salmonella typhi [11]): 12.5 µg/mL (≈ 24.1 µM) | inhibition zone (IZ) (Salmonella typhi [12]): 27 mm | inhibition zone (IZ) (Candida albicans [13]): 18 mm | inhibition zone (IZ) (Aspergillus niger [14]): 23 mm | inhibition zone (IZ) (Aspergillus fumigatus [15]): 25 mm | MIC (Candida albicans [16]): 100 µg/mL (≈ 192 µM) | inhibition zone (IZ) (Staphylococcus aureus [17]): 27 mm | MIC (Proteus vulgaris [18]): 6.25 µg/mL (≈ 12 µM) | MIC (Klebsiella pneumoniae [19]): 25 µg/mL (≈ 48.1 µM) | inhibition zone (IZ) (Shigella flexneri [20]): 25 mm | MIC (Aspergillus fumigatus [21]): 50 µg/mL (≈ 96.2 µM) | MIC (Aspergillus niger [22]): 50 µg/mL (≈ 96.2 µM) | MIC (Shigella flexneri [23]): 12.5 µg/mL (≈ 24.1 µM) | MIC (Bacillus cereus [24]): 12.5 µg/mL (≈ 24.1 µM) | inhibition zone (IZ) (Aspergillus clavatus [25]): 26 mm

O=C(O)c1cn(C2CC2)c2cc(N3CCNCC3)c(F)cc2c1=O [CIPROFLOXACIN]
zone of inhibition at 100 µg/mL (Salmonella typhi [26]): 30 mm | MIC (Staphylococcus aureus [3]): ≤ 1 µg/mL | zone of inhibition at 100 µg/mL (Klebsiella pneumoniae [27]): 33 mm | zone of inhibition at 100 µg/mL (Bacillus cereus [28]): 31 mm | zone of inhibition at 100 µg/mL (Staphylococcus aureus [29]): 30 mm | MIC (Pseudomonas aeruginosa [6]): ≤ 1 µg/mL | MIC (Escherichia coli [10]): ≤ 1 µg/mL | zone of inhibition at 100 µg/mL (Escherichia coli [30]): 32 mm | MIC (Salmonella typhi [11]): ≤ 1 µg/mL | zone of inhibition at 100 µg/mL (Proteus vulgaris [31]): 31 mm | zone of inhibition at 100 µg/mL (Shigella flexneri [32]): 32 mm | MIC (Proteus vulgaris [18]): ≤ 1 µg/mL | MIC (Klebsiella pneumoniae [19]): ≤ 1 µg/mL | zone of inhibition at 100 µg/mL (Pseudomonas aeruginosa [33]): 33 mm | MIC (Shigella flexneri [23]): ≤ 3 µg/mL | MIC (Bacillus cereus [24]): ≤ 1 µg/mL

CC(=O)N1CCN(c2ccc(OCC3COC(Cn4ccnc4)(c4ccc(Cl)cc4Cl)O3)cc2)CC1 (configuration not stated) [KETOCONAZOLE]
MIC (Aspergillus clavatus [4]): ≤ 1 µg/mL | zone of inhibition at 100 µg/mL (Aspergillus clavatus [34]): 31 mm | zone of inhibition at 100 µg/mL (Candida albicans [35]): 33 mm | zone of inhibition at 100 µg/mL (Aspergillus niger [36]): 30 mm | MIC (Candida albicans [16]): ≤ 1 µg/mL | MIC (Aspergillus fumigatus [21]): ≤ 1 µg/mL | MIC (Aspergillus niger [22]): ≤ 3 µg/mL | zone of inhibition at 100 µg/mL (Aspergillus fumigatus [37]): 29 mm
